Measured values reported in ChEMBL document CHEMBL4411275, “Design, synthesis and biological evaluation of quinoline-indole derivatives as anti-tubulin agents targeting the colchicine binding site” (Eur J Med Chem, 2019).

What was measured:
[1] = test system: K562; test: Antiproliferative activity against human K562 cells after 72 hrs by MTT assay; format: functional, cell-based; conditions: K562, 72 h
Summary of the method: (§1)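 Cells preincubated 24 h at 37 °C, 5% CO₂. Compounds added at several concentrations in medium with 0.1% DMSO for 72 h. MTT (5 mg/mL in PBS) then added for 4 h, and optical density read at 490 nm. IC50 taken from dose-response curves; mean ± SD of at least three independent experiments.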

[2] = test system: KB; test: Antiproliferative activity against human KB cells after 72 hrs by MTT assay; format: functional, cell-based; summary of the method: as §1
[3] = test system: MDA-MB-231; test: Antiproliferative activity against human MDA-MB-231 cells after 72 hrs by MTT assay; format: functional, cell-based; conditions: MDA-MB-231, 72 h; summary of the method: as §1
[4] = test system: L02; test: Antiproliferative activity against human LO2 cells after 72 hrs by MTT assay; format: cell-based; conditions: L02, 72 h; summary of the method: as §1
[5] = test system: A549; test: Antiproliferative activity against human A549 cells after 72 hrs by MTT assay; format: functional, cell-based; conditions: A549, 72 h; summary of the method: as §1
[6] = test system: Bel-7402; test: Antiproliferative activity against human Bel7402 cells after 72 hrs by MTT assay; format: functional, cell-based; conditions: Bel-7402, 72 h; summary of the method: as §1
[7] = Antiproliferative activity against human taxol-resistant HCT8/T cells after 72 hrs by MTT assay; format: functional; conditions: HCT-8, 72 h; summary of the method: as §1
[8] = Drug resistance index, ratio of IC50 for taxol-resistant human HCT8/T cells to IC50 for human HCT8 cells; format: functional
Summary of the method: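 Resistant and parental sensitive lines exposed to a range of compound concentrations in medium with 0.1% DMSO for 72 h at 37 °C, 5% CO2, after 24 h pre-culture. MTT added for 4 h, absorbance read at 490 nm. IC50 from dose-response curves, at least three independent experiments. DRI = IC50 resistant / IC50 parental.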

[9] = biological target: Tubulin (Sus scrofa, UniProt P02554+P02550); test: Inhibition of porcine brain tubulin polymerization preincubated for 30 mins and measured every 2 mins for 60 mins by spectrophotometric analysis
[10] = biological target: Tubulin (Sus scrofa) (UniProt P02554+P02550); test: Inhibition of [3H]-colchicine binding to biotinylated porcine tubulin at 1 uM after 2 hrs by SPA relative to control; format: protein assay
Summary of the method: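 Scintillation proximity assay: 0.08 μM [3H]colchicine incubated with biotinylated porcine tubulin (0.5 μg) and test compound for 2 h at 37 °C in 80 mM PIPES pH 6.8, 1 mM EGTA, 10% glycerol, 1 mM MgCl2, 1 mM GTP. Streptavidin SPA beads then added, and bound radioactivity counted by scintillation counter.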

[11] = biological target: Tubulin (Homo sapiens) (UniProt P68371+Q9H4B7+P0DPH7+P68366+Q13509+Q71U36+P04350+Q3ZCM7+P07437+P68363+Q9BQE3+Q6PEY2+Q13885+Q9BVA1+Q9BUF5); test: Induction of microtubule disruption in human K562 cells after 24 hrs by DAPI staining-based fluorescence assay; format: cell-based
Summary of the method: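 K562 cells exposed 24 h to 1, 2 or 4 nM compound or 0.1% DMSO. Fixed in 4% paraformaldehyde and blocked 20 min with goat serum at room temperature. Incubated with anti-α-tubulin monoclonal antibody for 2 h at 37 °C, then fluorescent antibody, with DAPI nuclear counterstain. Imaged by confocal microscopy.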

[12] = test system: K562; test: Cell cycle arrest in human K562 cells assessed as accumulation of cells at G1 phase at 1 nM after 48 hrs by propidium iodide staining-based flow cytometric analysis (reference value: 69.57%); format: functional
[13] = test system: K562; test: Cell cycle arrest in human K562 cells assessed as accumulation of cells at S phase at 1 nM after 48 hrs by propidium iodide staining-based flow cytometric analysis (reference value: 19.93%); format: functional
[14] = test system: K562; test: Cell cycle arrest in human K562 cells assessed as accumulation of cells at G2 phase at 1 nM after 48 hrs by propidium iodide staining-based flow cytometric analysis (reference value: 10.51%); format: functional
[15] = test system: K562; test: Cell cycle arrest in human K562 cells assessed as accumulation of cells at S phase at 2 nM after 48 hrs by propidium iodide staining-based flow cytometric analysis (reference value: 19.93%); format: functional
[16] = test system: K562; test: Cell cycle arrest in human K562 cells assessed as accumulation of cells at G2 phase at 2 nM after 48 hrs by propidium iodide staining-based flow cytometric analysis (reference value: 10.51%); format: functional
[17] = test system: K562; test: Cell cycle arrest in human K562 cells assessed as accumulation of cells at S phase at 4 nM after 48 hrs by propidium iodide staining-based flow cytometric analysis (reference value: 19.93%); format: functional
[18] = test system: K562; test: Cell cycle arrest in human K562 cells assessed as accumulation of cells at G2 phase at 4 nM after 48 hrs by propidium iodide staining-based flow cytometric analysis (reference value: 10.51%); format: functional
[19] = test system: HUVEC; test: Anti-migratory activity in HUVEC after 24 hrs by inverted microscopic analysis; format: functional, cell-based; conditions: Homo sapiens
Summary of the method: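 Scratch wound made in monolayers with a 200 μL pipette tip, then washed twice with PBS. Medium with 1, 2 or 4 nM compound added. Phase-contrast images taken at 0 h and 24 h, and the migration distance into the wound measured manually.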

[20] = test system: HUVEC; test: Anti-vascular activity in HUVEC assessed as inhibition of tube formation after 6 hrs by inverted microscopic analysis; format: functional, cell-based; conditions: Homo sapiens
Summary of the method: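 Matrigel thawed overnight at 4 °C and polymerised at 37 °C for 30 min. HUVECs in DMEM seeded at 50,000 cells/well, then exposed to 1, 2 or 4 nM compound or vehicle for 6 h at 37 °C. Capillary-like tubes photographed under an inverted microscope.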

[21] = test system: HUVEC; test: Antiproliferative activity against HUVEC at 2 to 4 nM after 6 hrs; format: cell-based; conditions: human, 0.004 µM
[22] = test system: H22 (Mus musculus); test: Antiproliferative activity against mouse H22 cells after 72 hrs by MTT assay; conditions: H22, 72 h
[23] = test system: H22 (Mus musculus); test: Antitumor activity against mouse H22 cells xenografted in ICR mouse assessed as reduction in tumor weight at 20 mg/kg/day, iv for 21 days relative to control; parameters: scale not given: the % may be the effect or the level left
[24] = test system: K562; test: Induction of mitochondrial membrane potential loss in human K562 cells assessed as intact mitochondrial membrane at 2 nM after 48 hrs by JC-1 dye-based flow cytometric analysis (RVB = 93.17%)
[25] = test system: K562; test: Induction of mitochondrial membrane potential loss in human K562 cells assessed as collapsed mitochondrial membrane at 1 nM after 48 hrs by JC-1 dye-based flow cytometric analysis (RVB = 6.17%)
[26] = test system: K562; test: Induction of mitochondrial membrane potential loss in human K562 cells assessed as collapsed mitochondrial membrane at 2 nM after 48 hrs by JC-1 dye-based flow cytometric analysis (RVB = 6.17%)
[27] = test system: K562; test: Induction of mitochondrial membrane potential loss in human K562 cells assessed as collapsed mitochondrial membrane at 4 nM after 48 hrs by JC-1 dye-based flow cytometric analysis (RVB = 6.17%)

Chain of Tubulin (Sus scrofa) (P02550 whole entry, looked up): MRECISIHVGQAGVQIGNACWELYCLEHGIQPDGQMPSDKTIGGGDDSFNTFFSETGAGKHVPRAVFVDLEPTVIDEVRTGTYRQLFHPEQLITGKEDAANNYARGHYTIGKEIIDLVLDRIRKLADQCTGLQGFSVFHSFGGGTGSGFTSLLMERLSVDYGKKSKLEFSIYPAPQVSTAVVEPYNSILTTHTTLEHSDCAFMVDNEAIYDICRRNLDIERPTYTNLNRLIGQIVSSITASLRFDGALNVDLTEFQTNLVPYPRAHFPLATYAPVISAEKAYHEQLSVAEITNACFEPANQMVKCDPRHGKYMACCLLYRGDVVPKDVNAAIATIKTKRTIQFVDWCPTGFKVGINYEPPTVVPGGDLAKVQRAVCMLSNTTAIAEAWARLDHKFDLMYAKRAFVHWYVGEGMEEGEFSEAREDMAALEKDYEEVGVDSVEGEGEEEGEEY
Chain of Tubulin (Sus scrofa) (P02554 whole entry, looked up): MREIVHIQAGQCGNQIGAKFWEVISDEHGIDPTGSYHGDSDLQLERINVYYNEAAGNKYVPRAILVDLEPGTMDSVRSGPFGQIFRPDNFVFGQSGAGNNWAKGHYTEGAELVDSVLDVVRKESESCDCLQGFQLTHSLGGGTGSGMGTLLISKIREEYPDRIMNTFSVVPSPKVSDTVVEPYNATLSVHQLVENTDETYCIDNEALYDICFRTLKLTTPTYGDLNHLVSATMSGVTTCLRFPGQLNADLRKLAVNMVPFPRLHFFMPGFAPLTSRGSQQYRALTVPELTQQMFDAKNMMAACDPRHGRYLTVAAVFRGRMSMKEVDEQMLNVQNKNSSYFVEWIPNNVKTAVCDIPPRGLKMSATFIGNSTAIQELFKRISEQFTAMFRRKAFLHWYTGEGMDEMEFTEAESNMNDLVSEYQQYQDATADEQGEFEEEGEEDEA

IC50 [1]: 2 nM | IC50 [2]: 5 nM | IC50 [3]: 6 nM | IC50 [5]: 9 nM | IC50 [6]: 10 nM | IC50 [9]: 2.09 µM | inhibition [10]: 79.4% | Activity [11]: Dose-dependent effect
Compound: C=C(c1ccc2c(ccn2CO)c1)c1cc(C)nc2ccccc12
IC50 [4]: 48 nM | IC50 [7]: 88 nM | Ratio IC50 [8]: 12.6 | Activity [12]: 60.18% | Activity [13]: 27.38% | Activity [14]: 12.44% | Activity [15]: 33.21% | Activity [16]: 16.16% | Activity [17]: 31% | Activity [18]: 23.21% | Activity [19]: Dose-dependent effect | Activity [20]: Dose-dependent effect | Activity [21]: Non-Toxic | IC50 [22]: 6 nM | Activity [23]: 57.3% | Activity [24]: 45.4% | Activity [25]: 28.99% | Activity [26]: 45.1% | Activity [27]: 73.55%
